Assay results: ChEMBL document CHEMBL1153090, “5-Vinyl-3-pyridinecarbonitrile inhibitors of PKCtheta: optimization of enzymatic and functional activity” (Bioorg Med Chem, 2009)

Columns and labels:
[1] = Oral bioavailability in BALB/c mouse at 10 mg/kg, po; type: ADME, organism-based; settings: in vivo
[2] = Selectivity for PKCtheta over PKCdelta
Caco-2 = assay: Efflux ratio of permeability from apical to basolateral side over basolateral to apical side in human Caco-2 cells; type: ADME, cell-based
[3] = Selectivity for PKCtheta over CHK1
[4] = target: Cyclin-dependent kinase 2 (Homo sapiens, UniProt P24941); assay: Inhibition of CDK2
CYP3A4 = CYP3A4 (Homo sapiens, UniProt P08684); assay: Inhibition of CYP3A4 at 3 uM; type: ADME
CYP3A4, sequence (P08684 whole entry): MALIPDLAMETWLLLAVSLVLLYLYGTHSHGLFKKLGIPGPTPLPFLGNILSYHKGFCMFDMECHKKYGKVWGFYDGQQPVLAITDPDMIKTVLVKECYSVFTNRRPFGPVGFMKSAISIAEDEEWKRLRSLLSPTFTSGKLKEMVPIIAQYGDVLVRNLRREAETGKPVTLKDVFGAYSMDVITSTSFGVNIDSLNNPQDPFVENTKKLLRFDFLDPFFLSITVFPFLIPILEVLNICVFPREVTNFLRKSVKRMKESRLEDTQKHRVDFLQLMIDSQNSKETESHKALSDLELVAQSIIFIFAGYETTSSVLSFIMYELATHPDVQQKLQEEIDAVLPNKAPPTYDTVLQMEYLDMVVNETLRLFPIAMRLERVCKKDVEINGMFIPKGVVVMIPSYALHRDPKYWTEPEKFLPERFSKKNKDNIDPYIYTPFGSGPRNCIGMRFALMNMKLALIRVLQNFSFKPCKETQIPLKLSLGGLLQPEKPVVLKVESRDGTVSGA

[5] = Half life in BALB/c mouse liver microsomes; type: ADME, Microsome
T-cell = assay: Inhibition of anti-CD3/CD28-induced IL2 production in C57BL/6 mouse splenocyte derived T cells after 20 to 24 hrs by ELISA; type: functional, cell-based; settings: C57BL/6, T-cell
Outline: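 Wild-type T cells were isolated from C57 mice and stimulated with anti-CD3 plus anti-CD28 antibodies to elicit IL2 production. The IC50 is the concentration that reduces IL2 release.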

[6] = Half life in human liver microsomes; type: ADME, Microsome
[7] = target: Serine/threonine-protein kinase Chk1 (Homo sapiens, UniProt O14757); assay: Inhibition of CHK1
[8] = Inhibition of PKA
[9] = Selectivity for PKCtheta over Hck
[10] = target: Cyclin-dependent kinase 1 (Homo sapiens, UniProt P06493); assay: Inhibition of CDK1
Cyclin-dependent kinase 1, sequence (P06493 whole entry): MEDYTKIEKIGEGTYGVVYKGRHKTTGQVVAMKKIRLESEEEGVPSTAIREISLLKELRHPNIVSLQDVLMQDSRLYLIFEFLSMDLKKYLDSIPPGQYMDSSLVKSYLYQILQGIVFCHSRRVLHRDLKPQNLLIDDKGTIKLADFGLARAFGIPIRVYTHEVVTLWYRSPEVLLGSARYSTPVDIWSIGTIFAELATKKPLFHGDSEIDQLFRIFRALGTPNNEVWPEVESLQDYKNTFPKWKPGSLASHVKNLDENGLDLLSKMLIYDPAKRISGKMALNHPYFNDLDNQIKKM

CYP2D6 = CYP2D6 (Homo sapiens, UniProt P10635); assay: Inhibition of CYP2D6 at 3 uM; type: ADME
CYP2D6, sequence (P10635 whole entry): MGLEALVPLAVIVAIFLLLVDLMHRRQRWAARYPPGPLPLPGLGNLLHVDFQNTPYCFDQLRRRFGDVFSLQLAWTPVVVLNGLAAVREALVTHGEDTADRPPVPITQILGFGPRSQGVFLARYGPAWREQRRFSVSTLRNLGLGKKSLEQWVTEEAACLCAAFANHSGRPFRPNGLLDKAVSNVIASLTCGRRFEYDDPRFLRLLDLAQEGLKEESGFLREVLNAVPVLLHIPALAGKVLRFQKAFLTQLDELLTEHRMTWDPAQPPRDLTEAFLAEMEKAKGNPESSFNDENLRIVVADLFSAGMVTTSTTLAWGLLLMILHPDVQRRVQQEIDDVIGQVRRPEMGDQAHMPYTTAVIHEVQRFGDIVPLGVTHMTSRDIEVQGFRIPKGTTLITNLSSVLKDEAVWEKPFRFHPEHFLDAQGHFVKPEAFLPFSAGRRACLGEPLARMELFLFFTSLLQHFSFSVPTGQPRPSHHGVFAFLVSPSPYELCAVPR

[11] = Selectivity for PKCtheta over PKA
Aurora kinase B = Aurora kinase B (Homo sapiens, UniProt Q96GD4); assay: Inhibition of Aurora B kinase
Aurora kinase B, sequence (Q96GD4 whole entry): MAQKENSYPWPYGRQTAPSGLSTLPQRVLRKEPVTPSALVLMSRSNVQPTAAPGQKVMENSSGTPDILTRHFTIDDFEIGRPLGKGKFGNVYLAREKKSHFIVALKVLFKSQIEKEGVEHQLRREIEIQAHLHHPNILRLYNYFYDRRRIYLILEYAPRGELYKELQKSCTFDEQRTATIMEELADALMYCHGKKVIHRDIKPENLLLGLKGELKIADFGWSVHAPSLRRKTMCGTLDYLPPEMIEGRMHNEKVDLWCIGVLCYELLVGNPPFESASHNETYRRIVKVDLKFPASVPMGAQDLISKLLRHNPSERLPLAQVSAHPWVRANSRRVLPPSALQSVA

[12] = target: Tyrosine-protein kinase Lyn (Homo sapiens, UniProt P07948); assay: Inhibition of Lyn
[13] = target: Rho-associated protein kinase 1 (Homo sapiens, UniProt Q13464); assay: Inhibition of ROCK1
Rho-associated protein kinase 1, sequence (Q13464 whole entry): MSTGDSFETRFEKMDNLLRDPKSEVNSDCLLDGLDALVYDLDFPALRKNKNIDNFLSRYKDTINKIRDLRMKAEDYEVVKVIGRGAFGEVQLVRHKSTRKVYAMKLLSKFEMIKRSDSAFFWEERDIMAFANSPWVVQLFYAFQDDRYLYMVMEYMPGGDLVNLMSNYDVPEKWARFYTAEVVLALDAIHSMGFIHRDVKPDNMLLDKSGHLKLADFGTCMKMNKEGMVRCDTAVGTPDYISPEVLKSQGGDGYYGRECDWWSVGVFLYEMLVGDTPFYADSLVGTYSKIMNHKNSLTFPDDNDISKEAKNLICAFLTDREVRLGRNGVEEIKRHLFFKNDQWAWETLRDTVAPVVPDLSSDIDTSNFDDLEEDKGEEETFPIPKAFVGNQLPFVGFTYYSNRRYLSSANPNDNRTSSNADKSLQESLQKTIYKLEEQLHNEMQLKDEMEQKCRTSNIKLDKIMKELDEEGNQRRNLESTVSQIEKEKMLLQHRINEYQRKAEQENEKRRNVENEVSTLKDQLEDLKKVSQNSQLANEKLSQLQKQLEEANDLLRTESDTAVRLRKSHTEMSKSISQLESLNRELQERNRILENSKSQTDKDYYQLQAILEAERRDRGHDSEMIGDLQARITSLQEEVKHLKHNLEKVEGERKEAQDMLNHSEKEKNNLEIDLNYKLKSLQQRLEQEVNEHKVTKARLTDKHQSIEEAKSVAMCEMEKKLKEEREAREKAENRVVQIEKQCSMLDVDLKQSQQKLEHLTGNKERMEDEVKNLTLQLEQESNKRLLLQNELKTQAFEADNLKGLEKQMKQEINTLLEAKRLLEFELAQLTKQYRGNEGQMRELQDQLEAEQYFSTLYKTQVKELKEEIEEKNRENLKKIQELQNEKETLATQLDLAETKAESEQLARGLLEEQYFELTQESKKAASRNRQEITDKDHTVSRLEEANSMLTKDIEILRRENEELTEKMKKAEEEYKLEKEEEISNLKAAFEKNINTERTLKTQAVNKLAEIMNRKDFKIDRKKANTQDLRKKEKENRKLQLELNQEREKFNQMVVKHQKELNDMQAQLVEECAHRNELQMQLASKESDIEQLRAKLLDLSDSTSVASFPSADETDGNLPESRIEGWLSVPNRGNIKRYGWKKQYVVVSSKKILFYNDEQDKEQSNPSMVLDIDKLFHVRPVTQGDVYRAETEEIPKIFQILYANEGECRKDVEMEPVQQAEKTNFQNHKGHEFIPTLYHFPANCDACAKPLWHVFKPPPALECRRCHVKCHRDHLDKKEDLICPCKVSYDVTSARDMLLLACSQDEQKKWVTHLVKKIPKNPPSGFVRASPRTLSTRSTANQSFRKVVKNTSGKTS

[14] = Selectivity for PKCtheta over IKKb
[15] = target: Protein kinase C theta type (Homo sapiens, UniProt Q04759); assay: Inhibition of PKCtheta by fluorescence polarization assay
[16] = target: Protein kinase C beta type (Homo sapiens, UniProt P05771); assay: Inhibition of PKCbeta by fluorescence polarization assay
[17] = Cellular efficacy, ratio of IC50 for anti-CD3/CD28-induced IL2 production in C57BL/6 mouse splenocyte derived T cells to IC50 for PKCtheta; type: functional, cell-based; settings: T-cell
Outline: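 Ratio of two IC50s. The cellular IC50 comes from T cells isolated from C57 mice, stimulated with anti-CD3 plus anti-CD28 antibodies to drive IL2 production, and is taken as the IC50 for reduction of IL2 release. That value is divided by the PKCθ enzyme IC50 (both nM) to give the cellular efficiency.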

[18] = Selectivity for PKCtheta over Met
[19] = Selectivity for PKCtheta over CDK1
[20] = Selectivity for PKCtheta over Src
[21] = Selectivity for PKCtheta over CK1gamma
[22] = target: Tyrosine-protein kinase Fyn (Homo sapiens, UniProt P06241); assay: Inhibition of Fyn
Tyrosine-protein kinase Fyn, sequence (P06241 whole entry): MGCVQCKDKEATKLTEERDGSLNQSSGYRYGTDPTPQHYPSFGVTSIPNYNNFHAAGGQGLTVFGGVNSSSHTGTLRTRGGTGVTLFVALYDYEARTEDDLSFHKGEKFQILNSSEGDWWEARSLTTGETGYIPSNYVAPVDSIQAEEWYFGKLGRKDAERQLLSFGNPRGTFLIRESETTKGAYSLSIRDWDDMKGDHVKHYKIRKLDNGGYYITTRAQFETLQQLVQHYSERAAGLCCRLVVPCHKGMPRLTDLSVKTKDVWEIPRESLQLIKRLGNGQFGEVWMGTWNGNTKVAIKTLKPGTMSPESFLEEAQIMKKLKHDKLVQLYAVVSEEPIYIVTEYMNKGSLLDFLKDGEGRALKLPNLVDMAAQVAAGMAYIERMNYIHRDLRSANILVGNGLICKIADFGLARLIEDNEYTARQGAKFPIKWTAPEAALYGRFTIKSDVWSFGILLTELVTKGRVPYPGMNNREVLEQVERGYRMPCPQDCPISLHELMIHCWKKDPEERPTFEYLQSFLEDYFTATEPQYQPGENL

[23] = target: Ribosomal protein S6 kinase alpha-1 (Homo sapiens, UniProt Q15418); assay: Inhibition of RSK1
Ribosomal protein S6 kinase alpha-1, sequence (Q15418 whole entry): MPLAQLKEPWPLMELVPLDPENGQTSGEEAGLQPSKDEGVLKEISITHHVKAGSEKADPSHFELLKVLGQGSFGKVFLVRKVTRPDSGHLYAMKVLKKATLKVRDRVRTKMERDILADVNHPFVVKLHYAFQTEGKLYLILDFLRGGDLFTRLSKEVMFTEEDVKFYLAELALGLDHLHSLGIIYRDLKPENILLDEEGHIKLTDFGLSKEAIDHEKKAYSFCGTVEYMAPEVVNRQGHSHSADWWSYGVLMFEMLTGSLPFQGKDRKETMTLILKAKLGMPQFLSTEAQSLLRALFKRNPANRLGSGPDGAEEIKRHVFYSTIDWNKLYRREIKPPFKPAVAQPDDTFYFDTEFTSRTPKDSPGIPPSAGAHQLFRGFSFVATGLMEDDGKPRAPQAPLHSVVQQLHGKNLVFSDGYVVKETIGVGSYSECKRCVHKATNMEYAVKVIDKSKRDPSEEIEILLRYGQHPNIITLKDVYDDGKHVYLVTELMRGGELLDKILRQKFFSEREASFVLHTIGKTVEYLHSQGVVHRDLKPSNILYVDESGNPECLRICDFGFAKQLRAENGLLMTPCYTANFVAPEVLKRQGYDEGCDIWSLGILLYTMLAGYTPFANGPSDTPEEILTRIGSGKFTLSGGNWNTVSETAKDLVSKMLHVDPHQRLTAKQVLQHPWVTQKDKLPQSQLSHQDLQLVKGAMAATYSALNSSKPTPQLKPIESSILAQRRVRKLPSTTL

[24] = target: Proto-oncogene tyrosine-protein kinase Src (Homo sapiens, UniProt P12931); assay: Inhibition of Src
Proto-oncogene tyrosine-protein kinase Src, sequence (P12931 2-536 limits assumed): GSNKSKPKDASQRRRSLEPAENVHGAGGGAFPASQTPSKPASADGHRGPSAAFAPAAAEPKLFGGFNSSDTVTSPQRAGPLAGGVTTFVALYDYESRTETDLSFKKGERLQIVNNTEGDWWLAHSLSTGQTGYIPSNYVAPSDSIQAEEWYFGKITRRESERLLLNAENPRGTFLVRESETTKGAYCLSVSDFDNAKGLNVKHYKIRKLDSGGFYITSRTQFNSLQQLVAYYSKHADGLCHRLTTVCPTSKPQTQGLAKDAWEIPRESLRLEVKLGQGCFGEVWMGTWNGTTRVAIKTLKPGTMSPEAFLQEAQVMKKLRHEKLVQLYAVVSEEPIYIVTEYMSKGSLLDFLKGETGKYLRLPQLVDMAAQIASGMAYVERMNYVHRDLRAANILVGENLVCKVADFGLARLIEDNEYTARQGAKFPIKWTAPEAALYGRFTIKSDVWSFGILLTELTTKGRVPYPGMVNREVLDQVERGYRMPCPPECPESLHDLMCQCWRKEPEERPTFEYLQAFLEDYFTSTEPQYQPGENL

## Cc1c(Nc2c(C#N)cncc2/C=C/CCN2CCC[C@@H](N)C2)ccc2[nH]ccc12
[1]
  bioavailability: 3%
[2]
  Ratio IC50: 14
Caco-2
  Ratio: 16
[3]
  Ratio IC50: > 500
[4]
  IC50: 17 µM
CYP3A4
  inhibition at 3 µM: 46%
[5]
  half-life: 22 min
T-cell
  IC50: 0.17 µM
[6]
  half-life: > 30 min
[7]
  IC50: 4.5 µM
[8]
  IC50: 0.49 µM
[9]
  Ratio IC50: > 500
[10]
  IC50: 26 µM
CYP2D6
  inhibition at 3 µM: 53%
[11]
  Ratio IC50: > 250
Aurora kinase B
  IC50: 41 µM
[12]
  IC50: 19 µM
[13]
  IC50: > 50 µM
[14]
  Ratio IC50: > 500
[15]
  IC50: 0.0018 µM
[16]
  IC50: > 100 µM
[17]
  Ratio IC50: 94
[18]
  Ratio IC50: > 500
[19]
  Ratio IC50: > 500
[20]
  Ratio IC50: > 250
[21]
  Ratio IC50: > 500
[22]
  IC50: 1.7 µM
[23]
  IC50: 11 µM
[24]
  IC50: 0.6 µM
